ChEMBL document CHEMBL2417519, “Structure-activity relationships for ketamine esters as short-acting anaesthetics” (Bioorg Med Chem, 2013)

Key:
Type in all cases: functional
Rattus norvegicus [1] = experiment: Anesthetic effect in iv dosed Sprague-Dawley rat assessed as time required to walk
Method in brief: (§1)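 Adult female Sprague-Dawley rats (~350–450 g), restrained, tail marginal vein cannulated; drug at 10 mg/ml given by continuous iv infusion, initially 20 mg/kg/min until pedal withdrawal reflex score PWR = 1, then 6.7 mg/kg/min titrated up-and-down to keep dorsal recumbency and PWR = 1 to 10 min before cessation. Three rats per study, each its own ketamine control; randomised order, ≥1 h recovery between experiments.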

Rattus norvegicus [2] = experiment: Anesthetic effect in iv dosed Sprague-Dawley rat assessed as duration of recovery of righting reflex; method in brief: as §1
Rattus norvegicus [3] = experiment: Analgesic effect in iv dosed Sprague-Dawley rat assessed as dose required to cause pedal withdrawal reflex; method in brief: as §1
Rattus norvegicus [4] = experiment: Analgesic effect in iv dosed Sprague-Dawley rat assessed as time required to cause pedal withdrawal reflex; method in brief: as §1
Rattus norvegicus [5] = experiment: Anesthetic effect in iv dosed Sprague-Dawley rat assessed as dose required to cause loss of righting reflex; method in brief: as §1
Rattus norvegicus [6] = experiment: Anesthetic effect in iv dosed Sprague-Dawley rat assessed as duration of loss of righting reflex; method in brief: as §1

Row | SMILES | Time (Rattus norvegicus [1]) | Time (Rattus norvegicus [2]) | Activity (Rattus norvegicus [3]) | Time (Rattus norvegicus [4]) | Activity (Rattus norvegicus [5]) | Time (Rattus norvegicus [6])
1 | CN(C)[C@]1(c2ccccc2Cl)CCCCC1=O.Cl | 1215 s | 880 s | 35 mg/kg | 103 s | 32 mg/kg | 94 s
2 | Cl.O=C1CCCC[C@]1(NCCCO)c1ccccc1Cl | 588 s | 341 s | 34 mg/kg | 102 s | 21 mg/kg | 59 s
3 | CC(=O)OCCCN[C@]1(c2ccccc2Cl)CCCCC1=O.Cl | – | – | 34 mg/kg | – | 26 mg/kg | 81 s
4 | CCOC(=O)CCN[C@]1(c2ccccc2Cl)CCCCC1=O.Cl | 80 s | 62 s | 62 mg/kg | 185 s | 59 mg/kg | 171 s
5 | CC(C)OC(=O)CCN[C@]1(c2ccccc2Cl)CCCCC1=O.Cl | – | 15 s | 84 mg/kg | – | 74 mg/kg | –
6 | CC(C)OC(=O)CCN[C@@]1(c2ccccc2Cl)CCCCC1=O.Cl | 900 s | 0 s | 82 mg/kg | 190 s | 71 mg/kg | 170 s
7 | CCCOC(=O)CCNC1(c2ccccc2Cl)CCCCC1=O.Cl (racemic) | 0 s | 0 s | 136 mg/kg | 420 s | 131 mg/kg | 404 s
8 | CCOC(=O)CCCNC1(c2ccccc2Cl)CCCCC1=O.Cl (racemic) | 170 s | 95 s | 44 mg/kg | – | 24 mg/kg | 70 s
9 | CC(C)OC(=O)CCCNC1(c2ccccc2Cl)CCCCC1=O.Cl (racemic) | 110 s | 37 s | 66 mg/kg | – | 42 mg/kg | –
10 | CCCOC(=O)CCCNC1(c2ccccc2Cl)CCCCC1=O.Cl (racemic) | 65 s | 10 s | 209 mg/kg | 558 s | 137 mg/kg | 329 s
11 | CCOC(=O)CCCCNC1(c2ccccc2Cl)CCCCC1=O.Cl (racemic) | 112 s | – | 57 mg/kg | – | 34 mg/kg | 97 s
12 | CC(C)OC(=O)CCCCNC1(c2ccccc2Cl)CCCCC1=O.Cl (racemic) | 320 s | 180 s | 38 mg/kg | – | 38 mg/kg | –
13 | CCCOC(=O)CCCCNC1(c2ccccc2Cl)CCCCC1=O.Cl (racemic) | 90 s | 45 s | 83 mg/kg | 277 s | 82 mg/kg | 271 s
14 | CN(C)C1(c2ccccc2Cl)CCCCC1=O.Cl (racemic) | 1740 s | 1500 s | 43 mg/kg | 130 s | 43 mg/kg | 125 s
15 | CCOC(=O)CCN(C)C1(c2ccccc2Cl)CCCCC1=O (racemic) | 0 s | 0 s | 99 mg/kg | 290 s | 95 mg/kg | 280 s
16 | CCOC(=O)CCCN(C)C1(c2ccccc2Cl)CCCCC1=O.Cl (racemic) | 0 s | 0 s | – | 600 s | – | 600 s
17 | COC(=O)CCCCN(C)C1(c2ccccc2Cl)CCCCC1=O (racemic) | – | 0 s | – | – | – | 420 s
18 | CCOC(=O)CCNC1(c2ccccc2Cl)CCCCC1=O.Cl (racemic) | – | – | 55 mg/kg | – | 48 mg/kg | –
19 | CC(C)OC(=O)CCNC1(c2ccccc2Cl)CCCCC1=O.Cl (racemic) | – | 83 s | 37 mg/kg | – | 33 mg/kg | –
20 | CNC1(c2ccccc2Cl)CCCCC1=O (racemic) [KETAMINE] | 900 s | 480 s | 21 mg/kg | 60 s | 17 mg/kg | 51 s
